# Where a name gives a salt, the structure may show the parent alone. Marks after values point to notes of the source that are not given here.
# Experiments:
# EA.hy926 cells [1] = experiment: Protein content; format: cell-based; conditions: Homo sapiens, EA.hy 926, 72 h, read-out: EA.hy926 IC50 SRB
# Summary of the method: (§1)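 Seeded 2×10^4 cells per well for 24 h, then treated with or without test compound for three days, in triplicate. Fixed with 50% TCA for 1 h at 4 °C, washed and dried. Stained 30 min at 4 °C with 0.4% sulforhodamine B in 1% acetic acid, rinsed with 1% acetic acid. Dye redissolved in Tris buffer, absorbance read at 490 nm. Doxorubicin control; MTT and SRB data pooled, mean ± SD, n≥6.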
# HepG2 cells [2] = experiment: Intracellular ROS; format: cell-based; conditions: Homo sapiens; for activity at 1 µM: HepG2, read-out: Intracellular ROS, percentage compared to the untreated control cells (ROS/SRB), HepG2, 1 μM; for activity at 10 µM: HepG2, read-out: Intracellular ROS, percentage compared to the untreated control cells (ROS/SRB), HepG2, 10 μM
# Summary of the method: (§2)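 Cells grown in DMEM+glutamax with 1% NEAA, 1% P/S and 10% FBS at 37 °C, 10% CO2. Seeded at 2×10^4 cells/well for 24 h, then confluent cells were exposed to test compound at 1 or 10 µM in serum-free medium, with NAC as control. Cells were washed, loaded with DCFH-DA for 30 min, then kept 1 h in phenol red-free DMEM. Fluorescence read at ex 485/em 535 nm, normalised to same-well SRB protein (490 nm) and given as % of untreated cells. Mean ± SD, n≥3; two-tailed t-test with unequal variances.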
# Caco‐2 cells [3] = experiment: Protein content; format: cell-based; conditions: Homo sapiens, Caco-2, 72 h, read-out: Caco‐2 IC50 SRB
# Summary of the method: as §1
# HT‐29 cells [4] = experiment: Mitochondria activity; format: cell-based; conditions: Homo sapiens, HT-29, 72 h, read-out: HT‐29 IC50 MTT
# Summary of the method: (§3)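 Cells kept in DMEM+glutamax with 1% NEAA, 1% P/S and 10% FBS at 37 °C, 10% CO2. Seeded 2×10^4 per well for 24 h, then exposed 72 h to test compound at various concentrations in serum-free medium, in triplicate. MTT (5 mg/mL in PBS) added for 2 h, formazan dissolved in DMSO, read at 570 nm. IC50 from % survival; doxorubicin control; MTT and SRB data pooled, mean ± SD, n≥6.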
# HepG2 cells [5] = experiment: Protein content; format: cell-based; conditions: Homo sapiens, HepG2, 72 h, read-out: HepG2 IC50 SRB
# Summary of the method: as §1
# EA.hy926 cells [6] = experiment: Mitochondria activity; format: cell-based; conditions: Homo sapiens, EA.hy 926, 72 h, read-out: EA.hy926 IC50 MTT
# Summary of the method: as §3
# HepG2 cells [7] = experiment: Mitochondria activity; format: cell-based; conditions: Homo sapiens, HepG2, 72 h, read-out: HepG2 IC50 MTT
# Summary of the method: as §3
# EA.hy926 cells [8] = experiment: Intracellular ROS; format: cell-based; conditions: Homo sapiens; for activity at 1 µM: EA.hy 926, read-out: Intracellular ROS, percentage compared to the untreated control cells (ROS/SRB), EA.hy926, 1 μM; for activity at 10 µM: EA.hy 926, read-out: Intracellular ROS, percentage compared to the untreated control cells (ROS/SRB), EA.hy926, 10 μM
# Summary of the method: as §2
# [9] = Ferric reducing antioxidant power; conditions: chemical antioxidant capacity, n=3
# Summary of the method: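 FRAP reagent made from acetate buffer, TPTZ in ethanol and FeCl3·6H2O in dilute HCl, mixed 10:1:1, with TPTZ and iron solutions fresh daily. Sample mixed with reagent 1:9, absorbance read at 593 nm after 4 min. Values expressed as Trolox equivalents by linear regression on a Trolox standard curve; α-tocopherol positive control.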
# [10] = Water solubility, shake flask method in 0.1 M phosphate buffer pH 6.8; format: physicochemical; conditions: 37 °C, pH 6.8, aqueous buffer, thermodynamic from solid
# Summary of the method: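 Excess solid added to 1 mL sodium phosphate buffer, pH 6.8. Two conditions: 90 min sonication at 37 °C, or 30 min sonication at 37 °C, 23 h shaking at 300 rpm, then 30 min sonication. Centrifuged 14000 rpm for 5 min, filtered (0.2 µm) at 37 °C and diluted in DMSO. Quantified by LC at maximum absorbance against standard curves; independent triplicates.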
# HT‐29 cells [11] = experiment: Protein content; format: cell-based; conditions: Homo sapiens, HT-29, 72 h, read-out: HT‐29 IC50 SRB
# Summary of the method: as §1
# HT‐29 cells [12] = experiment: Intracellular ROS; format: cell-based; conditions: Homo sapiens; for activity at 1 µM: HT-29, read-out: Intracellular ROS, percentage compared to the untreated control cells (ROS/SRB), HT‐29, 1 μM; for activity at 10 µM: HT-29, read-out: Intracellular ROS, percentage compared to the untreated control cells (ROS/SRB), HT‐29, 10 μM
# Summary of the method: as §2
# Caco‐2 cells [13] = experiment: Intracellular ROS; format: cell-based, human; conditions: protein content normalization, mean±SD, n≥3
# Summary of the method: as §2
# Caco‐2 cells [14] = experiment: Mitochondria activity; format: cell-based; conditions: Homo sapiens, Caco-2, 72 h, read-out: Caco‐2 IC50 MTT
# Summary of the method: as §3
IC50 (Caco‐2 cells [3]) [µM],IC50 (HepG2 cells [5]) [µM],IC50 (HepG2 cells [7]) [µM],solubility at 90 min [10] [µM],solubility at 24 h [10] [µM],"Intracellular ROS, percentage compared to the untreated control cells (ROS/SRB), Caco‐2, 1 μM (Caco‐2 cells [13])","Intracellular ROS, percentage compared to the untreated control cells (ROS/SRB), Caco‐2, 10 μM (Caco‐2 cells [13])",IC50 (Caco‐2 cells [14]) [µM],SMILES,IC50 (EA.hy926 cells [1]) [µM],activity at 1 µM (HepG2 cells [2]) [%],activity at 10 µM (HepG2 cells [2]) [%],IC50 (HT‐29 cells [4]) [µM],IC50 (EA.hy926 cells [6]) [µM],activity at 1 µM (EA.hy926 cells [8]) [%],activity at 10 µM (EA.hy926 cells [8]) [%],FRAP [9] [Trolox equiv per μM],IC50 (HT‐29 cells [11]) [µM],activity at 1 µM (HT‐29 cells [12]) [%],activity at 10 µM (HT‐29 cells [12]) [%]
31.6 ± 9,20.8 ± 1.5,26.2 ± 0.3,168 ± 6,303 ± 16,109.8±7.4%,114.7±3.1^[b] %,45.3 ± 10.5,"CC(C)CNC(=C\C(=O)/C=C/c1cccnc1)/C=C/c1cccnc1 [5 a, (1E,4Z,6E)‐5‐Isobutylamino‐1,7‐di(pyridin‐3‐yl)hepta‐1,4,6‐trien‐3‐one]",35.9 ± 7.2,90.7 ± 13.7,94 ± 4.6,37.6 ± 1.8,33 ± 9.5,88.7 ± 9.3,93.4 ± 14.6,0.03,30.9 ± 10.9,103 ± 11.1,84.1 ± 2.5
60.8 ± 6,> 75,> 75,11.3 ± 0.6,12.2 ± 0.6,101.3±0.9%,117.7±5.6^[b] %,65.6 ± 2.1,"O=C(/C=C(/C=C/c1cccnc1)NC1CCCCC1)/C=C/c1cccnc1 [5 b, (1E,4Z,6E)‐5‐Cyclohexylamino‐1,7‐di(pyridin‐3‐yl)hepta‐1,4,6‐trien‐3‐one]",53 ± 1.9,92.3 ± 7.8,98.8 ± 4.6,36.4 ± 7.9,40.2 ± 1.4,89.1 ± 4.2,114 ± 9.5,0.00,19.4 ± 0.9,93.7 ± 13.2,90.6 ± 2.8
49.1 ± 0.6,66.4 ± 1.3,56.7 ± 3.7,895 ± 18,2280 ± 174,102.4±8.8%,243.2±17.5^[b] %,53.8 ± 0.6,"COCCNC(=C\C(=O)/C=C/c1cccnc1)/C=C/c1cccnc1 [5 c, (1E,4Z,6E)‐5‐(2‐Methoxyethylamino)‐1,7‐di(pyridin‐3‐yl)hepta‐1,4,6‐trien‐3‐one]",63 ± 8.3,94.8 ± 4,88.4 ± 5.3,55.3 ± 12.5,60 ± 10.5,83.7 ± 6.7,89.5 ± 2.7,0.00,46 ± 15.8,100 ± 5.8,88.1 ± 3.6
36 ± 0.1,> 75,> 75,897.4 ± 1.1,2310 ± 90,101.5±9.2%,110.6±5.3^[b] %,28.5 ± 3.5,"COCCCNC(=C\C(=O)/C=C/c1cccnc1)/C=C/c1cccnc1 [5 d, (1E,4Z,6E)‐5‐(3‐Methoxypropylamino)‐1,7‐di(pyridin‐3‐yl)hepta‐1,4,6‐trien‐3‐one]",72.7 ± 3.7,92.3 ± 4.6,89.4 ± 3.1,59.6 ± 7.7,70.6 ± 2.5,102 ± 5.8,98.3 ± 2,0.01,51.5 ± 6.1,102 ± 19.4,95.1 ± 14
> 75,> 75,> 75,4350 ± 260,4850 ± 140,111.4±8.9%,118.6±2.8^[c] %,> 75,"O=C(/C=C(/C=C/c1cccnc1)NCCO)/C=C/c1cccnc1 [5 e, (1E,4Z,6E)‐5‐(2‐Hydroxyethylamino)‐1,7‐di(pyridin‐3‐yl)hepta‐1,4,6‐trien‐3‐one]",> 75,88.6 ± 15.2,92.1 ± 5.1,> 75,> 75,102 ± 1.6,115 ± 7.6,0.04,> 75,93.9 ± 5.5,110 ± 3.7
> 75,> 75,> 75,1470 ± 24,4270 ± 332,102.5±2.3%,115.4±8.5%,> 75,"O=C(/C=C(/C=C/c1cccnc1)NCCCO)/C=C/c1cccnc1 [5 f, (1E,4Z,6E)‐5‐(3‐Hydroxypropylamino)‐1,7‐di(pyridin‐3‐yl)hepta‐1,4,6‐trien‐3‐one]",> 75,84.8 ± 2.5,74.4 ± 3.2,> 75,> 75,88.7 ± 1.6,102 ± 1.6,0.04,> 75,95.4 ± 1.7,96 ± 12.7
> 75,> 75,> 75,1280 ± 61.2,2980 ± 166,90.8±6.3%,89.9±3.4%,> 75,"COCCCN1C(/C=C/c2cccnc2)=CC(=O)CC1c1cccnc1 (centres unmarked) [6 d, (E)‐1‐(3‐Methoxypropyl)‐2‐(pyridin‐3‐yl)‐6‐[2‐(pyridin‐3‐yl)vinyl]‐2,3‐dihydropyridin‐4(1H)‐one]",> 75,85.6 ± 8.9,95.7 ± 10,> 75,> 75,95.2 ± 5,98.3 ± 5.3,0.00,> 75,83.4 ± 5.6,88.4 ± 4.1
12.1 ± 0.8,2.5 ± 1.2,5.5 ± 1.4,–,–,–,–,11.1 ± 1,"COc1cccc2c1C(=O)c1c(O)c3c(c(O)c1C2=O)C[C@@](O)(C(=O)CO)C[C@@H]3O[C@H]1C[C@H](N)[C@H](O)[C@H](C)O1 [Dox, doxorubicin hydrochloride, reference compound]",1.4 ± 0.3,–,–,4 ± 0.9,1.4 ± 0.5,–,–,–,3.5 ± 0.4,–,–
> 75,–,–,–,–,55.7±5.8^[c] %,47.8±2.6^[c] %,> 75,"CC(=O)N[C@@H](CS)C(=O)O [N‐acetyl‐L‐cysteine, reference compound]",–,73.1 ± 2.7,70.5 ± 3.1,–,–,79.6 ± 11.1,79.6 ± 7.4,–,–,90.1 ± 12,87.7 ± 3.7
–,–,–,–,–,–,–,–,"Cc1c(C)c2c(c(C)c1O)CC[C@@](C)(CCC[C@H](C)CCC[C@H](C)CCCC(C)C)O2 [α‐tocopherol, reference compound]",–,–,–,–,–,–,–,0.76,–,–,–

# From paper PMC5974556 (ChemistryOpen, 2018)
